# Reference: ChEMBL document CHEMBL4311956, “A Qualified Success: Discovery of a New Series of ATAD2 Bromodomain Inhibitors with a Novel Binding Mode Using High-Throughput Screening and Hit Qualification” (J Med Chem, 2019)
# Active and inactive are the calls of the source.
# Legend:
# [1] = molecular target: T1, ATPase family AAA domain-containing protein 2 (Homo sapiens, UniProt Q6PL18); experiment: Binding affinity to human partial length ATAD2A (Q981 to R1108 residues) expressed in Escherichia coli BL21(DE3) cells after 1 hr by competitive binding assay
# T1 sequence (Q6PL18 whole entry): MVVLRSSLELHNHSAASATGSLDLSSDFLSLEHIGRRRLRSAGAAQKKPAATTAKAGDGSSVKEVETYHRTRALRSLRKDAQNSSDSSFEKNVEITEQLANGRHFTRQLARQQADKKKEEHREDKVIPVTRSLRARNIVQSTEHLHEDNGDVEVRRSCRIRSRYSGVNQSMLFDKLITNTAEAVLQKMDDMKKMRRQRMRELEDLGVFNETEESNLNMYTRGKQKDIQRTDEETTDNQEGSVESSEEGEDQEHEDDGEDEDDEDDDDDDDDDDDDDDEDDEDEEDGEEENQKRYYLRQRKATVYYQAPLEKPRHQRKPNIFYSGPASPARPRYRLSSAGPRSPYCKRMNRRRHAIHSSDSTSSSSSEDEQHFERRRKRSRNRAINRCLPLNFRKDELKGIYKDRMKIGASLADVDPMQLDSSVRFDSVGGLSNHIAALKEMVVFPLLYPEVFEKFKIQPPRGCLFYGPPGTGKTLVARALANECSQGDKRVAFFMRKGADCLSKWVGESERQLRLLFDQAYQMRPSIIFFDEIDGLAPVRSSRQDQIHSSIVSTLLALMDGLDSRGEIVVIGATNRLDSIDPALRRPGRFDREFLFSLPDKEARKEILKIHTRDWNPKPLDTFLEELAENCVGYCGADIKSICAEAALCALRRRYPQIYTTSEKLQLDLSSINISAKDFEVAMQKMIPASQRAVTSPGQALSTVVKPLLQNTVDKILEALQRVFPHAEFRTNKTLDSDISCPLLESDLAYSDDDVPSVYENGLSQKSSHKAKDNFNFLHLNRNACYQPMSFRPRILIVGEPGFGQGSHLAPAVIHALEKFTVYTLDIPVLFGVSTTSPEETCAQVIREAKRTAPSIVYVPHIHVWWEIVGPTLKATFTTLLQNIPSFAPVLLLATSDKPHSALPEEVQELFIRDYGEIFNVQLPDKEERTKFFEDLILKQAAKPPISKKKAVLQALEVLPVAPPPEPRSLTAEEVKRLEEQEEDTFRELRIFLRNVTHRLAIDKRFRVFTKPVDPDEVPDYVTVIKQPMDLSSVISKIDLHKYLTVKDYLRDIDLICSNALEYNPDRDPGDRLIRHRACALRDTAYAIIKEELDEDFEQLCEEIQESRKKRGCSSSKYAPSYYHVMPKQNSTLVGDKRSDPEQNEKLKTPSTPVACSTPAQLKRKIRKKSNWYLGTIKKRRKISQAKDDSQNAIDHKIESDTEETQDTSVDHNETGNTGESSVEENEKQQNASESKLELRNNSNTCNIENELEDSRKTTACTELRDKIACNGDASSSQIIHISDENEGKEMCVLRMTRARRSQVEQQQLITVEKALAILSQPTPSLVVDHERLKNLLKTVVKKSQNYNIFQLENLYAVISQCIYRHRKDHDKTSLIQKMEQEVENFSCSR
# [2] = molecular target: T1, ATPase family AAA domain-containing protein 2; experiment: Displacement of biotinylated H4 peptide from His6/FLAG-tagged TEV fused ATAD2 bromodomain (950 to 1148 residues) (unknown origin) expressed in Escherichia coli BL21(DE3) cells after 30 mins by TR-FRET assay
# How it was run: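 TR-FRET acetylated-peptide displacement assay using 6H-Flag-tev ATAD2(950–1148). Used for the HTS: single-concentration primary screen with digital plate-pattern correction, then replated duplicate retest and dose–response. A curve-fit cutoff of IC50 > 30 μM applies.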
# [3] = molecular target: T2, ATPase family AAA domain-containing protein 2 (Homo sapiens) (UniProt Q6PL18); experiment: Displacement of SGRG-K(Ac)-GG-K(Ac)-GLG-K(Ac)-GGAKRHRKV-biotin) from His6/FLAG-tagged TEV fused ATAD2 bromodomain (981 to 1121 residues) (unknown origin) expressed in Escherichia coli BL21(DE3) cells up to 10 uM after 30 mins by TR-FRET assay
# T2 sequence (whole entry): T1 sequence (Q6PL18 whole entry)
# [4] = molecular target: T2, ATPase family AAA domain-containing protein 2 (Homo sapiens); experiment: Binding affinity to 15N-labelled ATAD2 (981 to 1108 residues) (unknown origin) at 100 uM by 1H-15N HSQC NMR analysis
# How it was run: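 15N–1H HSQC spectra of labelled ATAD2 bromodomain recorded with and without compound at 100 μM. Binding is judged from spectral changes.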
# [5] = molecular target: Bromodomain-containing protein 4 (Homo sapiens, UniProt O60885, Y390A); experiment: Displacement of Alexa Fluor 647 labelled ligand from His6-tagged BRD4 BD1 (1 to 477 residues)/BD2 Y390A mutant (unknown origin) after 30 mins by TR-FRET assay
# How it was run: (§1)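 BET selectivity by TR-FRET fluoroligand displacement. Uses tandem BET bromodomain constructs carrying a mutation in the non-assayed bromodomain.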
# [6] = molecular target: Bromodomain-containing protein 4 (Homo sapiens, UniProt O60885, Y97A); experiment: Displacement of Alexa Fluor 647 labelled ligand from His6-tagged BRD4 BD2 (1 to 477 residues)/BD1 Y97A mutant (unknown origin) after 30 mins by TR-FRET assay; how it was run: as §1
# [7] = molecular target: T1, ATPase family AAA domain-containing protein 2; experiment: Displacement of Alexa Fluor 488 labelled ligand from ATAD2 bromodomain (981 to 1121 residues) (unknown origin) expressed in Escherichia coli BL21(DE3) cells after 30 mins by TR-FRET assay
smiles,measurement,setting,value
CCOC(=O)Nc1cc(-c2ccc(C)c(NS(C)(=O)=O)c2)nn2c(C)nnc12,Kd,[1],44 µM
CN1CCN(c2nc(C(=O)c3ccccc3)c3cnn(C)c3n2)CC1,IC50,[2],0.03 µM
same,Activity,[3],inactive
same,Activity,[4],inactive
CC1CCCN(S(=O)(=O)c2cc(NC(=O)CN3C(=O)CNC3=O)ccc2Br)C1 (configuration not stated),IC50,[5],> 50.1 µM
same,IC50,[6],31.6 µM
same,IC50,[7],0.631 µM
